Measurements reported in ChEMBL document CHEMBL5674882, “Benzolactam-related compounds promote apoptosis of HIV-infected human cells via protein kinase C-induced HIV latency reversal” (J Biol Chem, 2019).
Active and inactive are the calls of the source. No cut-off for these calls is given here.

Columns and labels:
[1] = target: T1, Protein kinase C (PKC) (Homo sapiens) (UniProt O94806+P41743+P17252+P05129+Q05655+P05771+Q05513+Q02156+P24723+Q15139+Q04759); assay: Activation of PKC CD4+ T-cells purified from HIV-infected patient assessed as increase in transcription of HIV mRNA at 1 uM incubated for 24 hrs by qRT-PCR method; type: cell-based; conditions: CD4+ T cell, filed as activator
Procedure, shortened: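 CD4+ T-cells purified from PBMC of eight cART-treated HIV+ patients (cART ≥5 years, plasma viral load <20 copies/ml), plated at 2.5 × 10^6 cells/ml and treated 24 h. Total RNA extracted; HIV RNA quantified by qRT-PCR against a plasmid standard curve, normalized per ng input RNA, and expressed as fold over untreated cells. Medians of eight individuals; Mann-Whitney U test.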

[2] = target: T1, Protein kinase C (PKC) (Homo sapiens); assay: Activation of PKC in human J-Lat 6.3 cells infected with latent HIV-1 assessed as reversal of HIV-1 latency by measuring increase of GFP-positive cells at 10 uM in presence of PKC alpha/beta/gamma inhibitor GF109203X incubated for 24 hrs by flow cytometry; type: cell-based
Procedure, shortened: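 J-Lat 6.3 cells pretreated 3 h with a PKC inhibitor: Gö 6983 1 µM, Gö 6976 1 µM, GF 109203X 1 µM, PKCθ/δ inhibitor 10 µM, or Rottlerin 1 µM. Then exposed to 10 µM compound for 24 h; GFP-positive cells counted by flow cytometry. Mean ± S.D.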

For CCCCCCCCCCc1ccc2c(c1)N(C)[C@@H](C(C)C)C(=O)N[C@H](CO)C2, the Activity [1] was “Active” and the Activity [2] was “inactive”.
